Jurkat NFkB inh: lowers PMA/ionomycin-induced NF-kB signal in Jurkat cells; 330,000 compounds, 0.53% hits; PMA/ionomycin-induced NF-kB luciferase reporter, luminescence; inhibition, % at 4 µM; in the data active = inhibition above about 50%
XBP1 UPR activ: activators of adaptive arm of unfolded protein response (XBP1); CHO-XBP1 luciferase reporter, IRE1-XBP1 UPR activation, luminescence; percent of tunicamycin response, DMSO as zero; activation, % at 20 µM; 330,000 compounds, 0.33% hits;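 active = versus positive control, 20 µM dose yields 30% or more activation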
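Material: CHO cell line with stable XBP1 luciferase reporter; buffer or medium: F12 medium containing 10% fetal bovine serum; compound: single point, 20 µM final compound, 1% DMSO; incubation: 6 h treatment, 37 °C; measured by: glow luminescence from Steady-Glo reagent; evaluation: activation, % of tunicamycin; control set: tunicamycin high, DMSO low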
CHOP inh: CHOP inhibition in unfolded protein response; 220,000 compounds, 3.8% hits; CHO-K1 CHOP-promoter luciferase, tunicamycin-induced, 15-18 h; inhibition, % at 10 µM;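 active = compounds that reduced the stress-induced luciferase reporter signal by more than about 70% of percent inhibition, limit read from the data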
CHOP UPR activ: apoptotic UPR (CHOP) activation. CHO-CHOP luciferase reporter, luminescence; percent of tunicamycin response over DMSO baseline. activation, % at 10 µM. 330,000 compounds, 0.34% hits. AID 449763;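 active = at 10 µM dose, activation of 40% or more, normalized to positive control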
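Assay system: CHO cells with stable CHOP pathway luciferase reporter; Buffer or medium: F12 plus 10% serum; Times: 16-18 h cell attachment, then 6 h compound exposure, 37 °C; Signal: luciferase luminescence; Read-out basis: percent activation relative to tunicamycin control; Control set: tunicamycin high control, DMSO low control.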
697 NFkB inh: lowers PMA/ionomycin-induced NF-kB signal in 697 B cells; 697 B-cell NF-kB luciferase reporter, 16 h; 330,000 compounds, 0.33% hits; inhibition, % at 4 µM; in the data active = inhibition above about 35%
Hits are given with their value; . = inactive; / = not tested or not shown. The sample as a whole holds a higher share of hits than the screen did.

SMILES | Jurkat NFkB inh | XBP1 UPR activ | CHOP inh | CHOP UPR activ | 697 NFkB inh
COc1cccc(CN2CCN(c3cccc(C(F)(F)F)c3)CC2)c1OC | . | . | 71 | . | .
O=c1cc(O)n(Cc2ccc(F)cc2)c(=O)[nH]1 | . | . | / | . | .
CCOC(=O)N1CCN(S(=O)(=O)c2ccc(C(=O)Nc3nc4ccc(F)cc4s3)cc2)CC1 | . | . | 84 | . | .
COc1c(F)c(F)c(C(=O)Nc2ccc(-c3nc4ccccc4[nH]3)cc2)c(F)c1F | . | . | 83 | . | .
O=C(CSc1nc2ccc(Cl)cc2[nH]1)Nc1ccc2[nH]c(=O)[nH]c2c1 | . | . | / | . | .
CC(=O)c1c(C)[nH]c(C(=O)COc2cc(C)ccc2C(C)C)c1C | . | . | 83.2 | . | .
CN(C)c1ccc(NC(=O)C(=O)C2C(=O)Nc3ccccc32)cc1 (configuration not stated) | . | . | . | . | .
COc1ccccc1N1CCN(C(=O)c2ccc3c(=O)n(Cc4ccco4)c(=S)[nH]c3c2)CC1 | . | . | . | . | .
CC(/C=C/C(=O)c1ccc(C)cc1)=C\c1ccccc1 | . | . | 90.9 | . | .
Cc1ccc(C(=O)Nn2cnnc2)cc1 | . | . | / | . | .
O=C(CN1C(=O)C2C3C=CC(C3)C2C1=O)N1CC(=O)N(CCc2ccccc2)C(=O)C1 (configuration not stated) | . | . | 74 | . | .
Cc1ccc(OCCN2CCN(CC(O)Cn3c4ccccc4c4ccccc43)CC2)cc1 (configuration not stated) | . | . | 95.9 | . | .
O=C(CSc1nnc(-c2ccccc2)o1)Oc1ccc(Br)cc1 | . | . | 81 | . | .
Cc1ccc2[nH]c3c(c2c1)CN(C(=O)CN1CCN(C(=O)c2ccco2)CC1)CC3 | . | . | . | . | .
Cc1nn(Cc2c(Cl)cccc2Cl)c(Cl)c1/C=C/C(=O)OCC(=O)NCC(F)(F)F | . | . | 75.2 | . | .
O=C(CCc1ccccc1)N=C1SC2CS(=O)(=O)CC2N1c1cccc(F)c1 (configuration not stated) | . | . | / | . | .
Nc1ccc(-c2nc3ccc(C(=O)O)cc3s2)cc1 | / | / | 92 | / | /
NS(=O)(=O)c1ccc(NS(=O)(=O)c2ccc(C3CNC(=O)C3)cc2)cc1 (configuration not stated) | . | . | / | . | .
Cc1ccccc1S(=O)(=O)Cc1ccc(C(=O)NCCCN2CCCC(C)C2)o1 (configuration not stated) | . | . | / | . | .
O=C(NC12CC3CC(CC(C3)C1)C2)c1ccc(-c2cccc(Cl)c2)o1 | . | . | . | . | .
Cc1nn(C(C)(C)C)c(OC(=O)c2cccs2)c1Sc1ccccc1 | . | . | 81 | . | .
CCOc1ccccc1N1CCN(C(=O)NCc2ccc(Cl)cc2)CC1 | . | . | / | . | .
O=C(Nc1ncccn1)c1cc([N+](=O)[O-])cc([N+](=O)[O-])c1 | . | . | . | . | .
Cc1ccc(S(=O)(=O)N2CCCCC2)cc1NC(=O)c1c(-c2ccccc2)noc1C | . | . | / | . | .
COc1ccc(-n2c(C)nc3c(cnn3-c3ccc(C)c(C)c3)c2=O)cc1 | . | . | 73 | . | .
SMILES | Jurkat NFkB inh | XBP1 UPR activ | CHOP inh | CHOP UPR activ | 697 NFkB inh
COc1cc(O)c(CC=C(C)C)c(O)c1C(=O)CCc1ccc(O)cc1 | . | . | 89 | . | .
COc1cc(/C=C/C(=O)OCC(=O)NCCC2=CCCCC2)ccc1O | . | . | . | . | .
Cc1cc(Cl)ccc1OC(C)C(=O)Nc1ccccc1N1CCOCC1 (configuration not stated) | . | . | 73.5 | . | .
Cc1ccnn1CCC(=O)N1CCCC(N2CCN(c3cccc(Cl)c3)CC2)C1 (configuration not stated) | . | . | / | . | .
COc1cc(CNc2ccc3[nH]c(=O)[nH]c3c2)ccc1OCc1ccccc1F | . | . | / | . | .
CCOc1ccccc1NC(=O)CN1C(=O)COc2ccc(C)cc21 | . | . | / | . | .
CCCN(CCC)C(=O)CC(c1ccccc1)c1cc(Br)ccc1O (configuration not stated) | . | . | 92 | . | .
COc1cccc(/C=N/Nc2ncnc3scc(-c4ccccc4)c23)c1OC | . | . | 71 | . | .
Cc1nn(C(C)(C)C)c(OC(=O)c2ccco2)c1Sc1ccccc1 | . | . | 75 | . | .
O=C(COC(=O)CCN1C(=O)/C(=C\C=C\c2ccccc2)SC1=S)Nc1cc(F)ccc1F | . | . | 77 | . | .
O=c1ccn([C@@H]2O[C@H](CO)[C@@H](O)[C@H]2O)c(=O)[nH]1 | . | . | . | . | .
COC(=O)C1=C(C)N(C)C(C)=C(C(=O)OC)C1c1ccc(Cl)cc1 | . | . | 72.5 | . | .
Cc1nc2sc(C(c3ccc(Cl)cc3)N3CCN(c4ccccc4F)CC3)c(O)n2n1 (configuration not stated) | . | . | 83 | . | .
CCC(CO)NCC#Cc1ccccc1 (configuration not stated) | . | . | . | . | .
O=C(Cn1ncc2c1-c1ccccc1OC2)Nc1ccc(S(=O)(=O)N2CCCCC2)cc1 | . | . | 86.4 | . | .
COc1ccc(-c2csc(Nc3ccc(S(=O)(=O)Nc4cc(OC)nc(OC)n4)cc3)n2)cc1 | . | . | 89 | . | .
CCCSc1nc(N2CCOCC2)c2c(c1C#N)CC(C)(C)SC2 | . | . | 78 | . | .
COc1ccc(Cn2c(O)c(C=Nc3ccc(O)cc3)c3ccccc3c2=O)cc1 | . | . | 85 | . | .
CC(=O)N1CCOc2ccc(S(=O)(=O)NCc3ccc(F)cc3)cc21 | . | . | / | . | .
CN(Cc1ccc(N(C)C)cc1)C(=O)c1cc2ccccc2o1 | . | . | / | . | .
CN(C(=O)/C(N=Nc1cccc(C(F)(F)F)c1)=C(\O)C(F)(F)F)c1ccccc1 | . | . | 73.0 | . | .
Cc1ccc([N+](=O)[O-])cc1N/C=C1\CCc2ccccc2C1=O | . | . | 85 | . | .
COc1ccc(NC(=S)NCCc2ccccc2)c(OC)c1 | . | . | . | . | .
Cc1ccc(NC(=O)c2sccc2SCc2cccc(C(F)(F)F)c2)cc1 | . | . | 80 | . | .
CN(C)CCCN(C(=O)c1ccc2c(c1)CCCC2)c1nc2ccc(Cl)cc2s1 | . | . | 90 | . | .
SMILES | Jurkat NFkB inh | XBP1 UPR activ | CHOP inh | CHOP UPR activ | 697 NFkB inh
COC(=O)c1cc2occc2n1Cc1ccc(Cl)cc1 | . | . | 87 | . | .
CCOC(=O)c1c(NC(=O)CSc2ncnc3ccccc23)sc(C(C)=O)c1C | . | . | 75 | . | .
c1ccc(Nc2cccc3ccccc23)cc1 | . | . | / | . | .
Cc1cccc(NC(=O)CSc2nnc(C)c(C)n2)c1 | . | . | / | . | .
O=C(NCCN1CCOCC1)C1CC(=O)N(c2ccc(Cl)cc2)C1 (configuration not stated) | . | . | / | . | .
CN(C)S(=O)(=O)c1cccc(C(=O)Nc2cc(Cl)cc(Cl)c2)c1 | . | . | 71.3 | . | .

High-throughput results as filed in PubChem BioAssay.
